Assay results as given in ChEMBL document CHEMBL4118104, “Design, Synthesis, and Evaluation of Orally Bioavailable Quinoline-Indole Derivatives as Innovative Multitarget-Directed Ligands: Promotion of Cell Proliferation in the Adult Murine Hippocampus for the Treatment of Alzheimer's Disease” (J Med Chem, 2018).
pEC50: −log10 of the molar value. Activity calls are given as the source filed them. No cut-off for these calls is given here.

How the values were obtained:
[1] = system: SH-SY5Y; experiment: Neuroprotective activity against t-BuOOH-induced oxidative stress in human SH-SY5Y cells assessed as inhibition ROS accumulation pre-incubated for 24 hrs before t-BuOOH challnge for 30 mins by DCFH-DA probe based fluorescence assay; type: functional, cell-based
Procedure, shortened: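 SH-SY5Y cells; test agents at 1–0.01 µM, oxidative stress induced by tert-butyl hydroperoxide; intracellular ROS read by DCFH-DA fluorescence; at least three independent experiments in sextuplicate; EC50 derived.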

[2] = Antioxidant activity assessed as AAPH radical scavenging activity by measuring trolox equivalent at 10 to 20 uM preincubated for 10 mins followed by AAPH addition measured every min for 120 mins in presence of melatonin by ORAC-FL assay; type: functional
Procedure, shortened: (§1)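 ORAC-FL: compound at 10 µM (or 20 µM) in 75 mM phosphate pH 7.4 with fluorescein (70 nM final), preincubated 10 min at 37 °C, then AAPH added. Fluorescence (ex 485/em 520) read each minute for 120 min. Net AUC converted to Trolox equivalents via a 10–100 µM Trolox curve; three independent experiments.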

[3] = molecular target: Amyloid-beta precursor protein (Homo sapiens) (UniProt P05067); experiment: Inhibition of amyloid beta (1 to 42) (unknown origin) self-induced aggregation at 5 uM after 48 hrs in presence of melatonin by thioflavin-T fluorescence assay relative to control
Amyloid-beta precursor protein (Homo sapiens), sequence (P05067 whole entry): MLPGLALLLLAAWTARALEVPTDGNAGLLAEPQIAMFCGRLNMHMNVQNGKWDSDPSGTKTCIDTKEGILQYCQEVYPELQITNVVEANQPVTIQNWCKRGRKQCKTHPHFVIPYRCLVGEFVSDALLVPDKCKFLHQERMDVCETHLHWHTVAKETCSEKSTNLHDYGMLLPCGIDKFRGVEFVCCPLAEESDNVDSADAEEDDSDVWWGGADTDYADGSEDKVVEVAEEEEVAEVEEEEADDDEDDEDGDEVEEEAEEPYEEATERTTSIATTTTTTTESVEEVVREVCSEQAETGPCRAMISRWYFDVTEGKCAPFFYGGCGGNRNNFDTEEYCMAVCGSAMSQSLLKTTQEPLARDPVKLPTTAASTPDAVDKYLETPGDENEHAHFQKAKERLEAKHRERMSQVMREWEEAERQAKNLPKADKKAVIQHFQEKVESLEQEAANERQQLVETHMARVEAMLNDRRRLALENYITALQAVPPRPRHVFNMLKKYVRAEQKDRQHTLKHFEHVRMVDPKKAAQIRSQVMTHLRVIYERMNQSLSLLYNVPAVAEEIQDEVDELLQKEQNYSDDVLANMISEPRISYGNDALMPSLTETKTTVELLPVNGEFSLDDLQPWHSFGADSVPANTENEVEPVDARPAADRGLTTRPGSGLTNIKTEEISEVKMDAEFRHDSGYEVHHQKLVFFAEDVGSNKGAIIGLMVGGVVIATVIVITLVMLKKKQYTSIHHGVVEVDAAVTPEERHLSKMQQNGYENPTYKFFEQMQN
Procedure, shortened: (§2)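 ThT assay of Aβ1-42 self-aggregation: Aβ1-42 25 µM with inhibitor 5 µM (5:1); three independent experiments, each in triplicate.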

[4] = molecular target: Amyloid-beta precursor protein (Homo sapiens) (UniProt P05067); experiment: Inhibition of amyloid beta (1 to 42) (unknown origin) self-induced aggregation at compound to amyloid beta ratio of 1:1 after 48 hrs by thioflavin-T fluorescence assay relative to control; conditions: concentration not given here
Procedure, shortened: (§3)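 Aβ1-42 at 25 µM with compound at 1:1 in 50 mM PBS, pH 7.4, 37 °C, read by ThT fluorescence or by TEM. Disaggregation was done on preformed aggregates. ThT data are mean ± SD of at least three experiments.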

[5] = molecular target: Amyloid-beta precursor protein (Homo sapiens) (UniProt P05067); experiment: Induction of disaggregation of amyloid beta (1 to 42) (unknown origin) fibrils at compound to amyloid beta ratio of 1:1 after 48 hrs by thioflavin-T fluorescence assay relative to control; procedure, shortened: as §3
[6] = system: PC-12; experiment: Induction of rat PC12 cell proliferation at 0.5 to 50 uM after 72 hrs by microscopic analysis; type: functional, cell-based
Procedure, shortened: (§4)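 Undifferentiated PC12 cells cultured 72 h with compound at 0.5–50 µM (images at 10 µM) or with NGF 50 ng/ml, then examined under a digital microscope.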

[7] = system: Mus musculus; experiment: Cognition enhancement activity in double APP/PS1 transgenic Alzheimer's disease mouse model assessed as decrease in escape latency at 30 mg/kg/day, po for 80 days by Morris water maze test; type: functional, organism-based
Procedure, shortened: (§5)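 APP/PS1 double transgenic mice, six months old, gavaged 30 mg/kg/day in 0.5% CMC-Na for 80 days; vehicle mice and WT C57BL/6 received blank CMC-Na. Escape latency recorded daily over the training trials; n = 10, mean ± SD, two-way ANOVA.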

[8] = system: Mus musculus; experiment: Cognition enhancement activity in double APP/PS1 transgenic Alzheimer's disease mouse model assessed as increase in number of virtual platform crossing at 30 mg/kg/day, po for 80 days by Morris water maze test; type: functional, organism-based
Procedure, shortened: (§6)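 APP/PS1 mice, six months old, gavaged 30 mg/kg/day in 0.5% CMC-Na for 80 days. Probe trial was a single 90 s free swim with the platform absent; effective region is twice the platform diameter. n = 10, mean ± SD, two-way ANOVA.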

[9] = system: Mus musculus; experiment: Cognition enhancement activity in double APP/PS1 transgenic Alzheimer's disease mouse model assessed as increase in number of effective region crossing at 30 mg/kg/day, po for 80 days by Morris water maze test; type: functional, organism-based; procedure, shortened: as §6
[10] = system: PC-12; experiment: Induction of rat PC12 cell proliferation at 10 uM after 72 hrs by microscopic analysis; type: functional, cell-based; procedure, shortened: as §4
[11] = system: Mus musculus; experiment: Cognition enhancement activity in double APP/PS1 transgenic Alzheimer's disease mouse model assessed as decrease in path searching behavior at 30 mg/kg/day, po for 80 days by Morris water maze test; type: functional, organism-based; procedure, shortened: as §5
[12] = Metal chelating activity assessed as compound-Cu2+ complex formation by measuring absorption spectrum at 50 uM after 30 mins by UV-Visible spectrophotometric analysis (reference value: 314 nm)
Procedure, shortened: (§7)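 Ligand 50 µM alone or with 50 µM CuSO4, ZnCl2, FeSO4 or FeCl3 in 20 mM HEPES, 150 mM NaCl, pH 7.4; UV-vis absorbance spectra recorded. For Cu2+, titration at room temperature with absorbance at 338 nm gave stoichiometry.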

[13] = Metal chelating activity assessed as compound-Zn2+ complex formation by measuring absorption spectrum at 50 uM after 30 mins by UV-Visible spectrophotometric analysis (reference value: 314 nm); procedure, shortened: as §7
[14] = Metal chelating activity assessed as compound-Fe2+ complex formation by measuring absorption spectrum at 50 uM after 30 mins by UV-Visible spectrophotometric analysis (reference value: 314 nm); procedure, shortened: as §7
[15] = Metal chelating activity assessed as compound-Fe3+ complex formation by measuring absorption spectrum at 50 uM after 30 mins by UV-Visible spectrophotometric analysis (reference value: 314 nm); procedure, shortened: as §7
[16] = molecular target: Amyloid-beta precursor protein (Homo sapiens) (UniProt P05067); experiment: Inhibition of amyloid beta (1 to 42) (unknown origin) self-induced aggregation assessed as less dense fibrils at compound to amyloid beta ratio of 1:1 after 48 hrs by TEM analysis; procedure, shortened: as §3
[17] = molecular target: Amyloid-beta precursor protein (Homo sapiens) (UniProt P05067); experiment: Inhibition of amyloid beta (1 to 42) (unknown origin) self-induced aggregation assessed as thinner fibrils at compound to amyloid beta ratio of 1:1 after 48 hrs by TEM analysis; procedure, shortened: as §3
[18] = molecular target: Amyloid-beta precursor protein (Homo sapiens) (UniProt P05067); experiment: Induction of disaggregation of amyloid beta (1 to 42) (unknown origin) assessed as narrow aggregation at compound to amyloid beta ratio of 1:1 after 48 hrs by TEM analysis; procedure, shortened: as §3
[19] = molecular target: Amyloid-beta precursor protein (Homo sapiens) (UniProt P05067); experiment: Induction of disaggregation of amyloid beta (1 to 42) (unknown origin) assessed as shorter aggregation at compound to amyloid beta ratio of 1:1 after 48 hrs by TEM analysis; procedure, shortened: as §3
[20] = Inhibition of Cu2+ - induced amyloid beta (1 to 42) (unknown origin) aggregation at compound/amyloid beta/Cu2+ ratio of 2:1:1 after 48 hrs by thioflavin T-based fluorometric assay relative to control; conditions: concentration not given here
Procedure, shortened: (§8)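 Chelator, Aβ1-42 (25 µM) and Cu2+ at 2:1:1 in HEPES/NaCl, pH 6.6, 37 °C; inhibition measured on fresh peptide and disaggregation on preformed Cu2+-Aβ aggregates. Read by ThT fluorescence (at least three experiments) or by TEM.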

[21] = molecular target: Amyloid-beta precursor protein (Homo sapiens) (UniProt P05067); experiment: Induction of disaggregation of Cu2+ -associated amyloid beta (1 to 42) (unknown origin) fibrils at compound/amyloid beta/Cu2+ ratio of 2:1:1 after 48 hrs by thioflavin T-based fluorometric assay relative to control; procedure, shortened: as §8
[22] = Inhibition of Cu2+ - induced amyloid beta (1 to 42) (unknown origin) aggregation assessed as small-sized nonfibrillar amorphos amyloid beta at compound/amyloid beta/Cu2+ ratio of 2:1:1 after 48 hrs by TEM analysis; procedure, shortened: as §8
[23] = system: PC-12; experiment: Induction of rat PC12 cell proliferation at 0.5 to 50 uM after 72 hrs in presence of ERK inhibitor U0126 by MTT assay; type: functional, cell-based
Procedure, shortened: (§9)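 PC12 cells treated with compound together with U0126 (ERK inhibitor, 1 µM) or SB203580 (p38 inhibitor, 1 µM); survival measured by MTT, expressed as percent of control, mean ± SD of at least three experiments.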

[24] = system: PC-12; experiment: Induction of rat PC12 cell proliferation at 0.5 to 50 uM after 72 hrs in presence of p38 inhibitor SB203580 by MTT assay; type: functional, cell-based; procedure, shortened: as §9
[25] = Metal chelating activity assessed as compound-Cu2+ complex formation at 50 uM after 30 mins by mass spectrometry
[26] = molecular target: Amyloid-beta precursor protein (Homo sapiens) (UniProt P05067); experiment: Inhibition of amyloid beta (1 to 42) (unknown origin) self-induced aggregation assessed as reduction in unstructured aggregates at compound to amyloid beta ratio of 1:1 after 48 hrs by TEM analysis; procedure, shortened: as §3
[27] = Induction of disaggregation of Cu2+ -associated amyloid beta (1 to 42) (unknown origin) fibrils assessed as small-sized nonfibrillar amorphos amyloid beta at compound/amyloid beta/Cu2+ ratio of 2:1:1 after 48 hrs by TEM analysis; procedure, shortened: as §8
[28] = system: Mus musculus; experiment: Induction of cell proliferation in C57BL/6 mouse hippocampal neurons in DG region assessed as BrdU-incorporation at 0.5 uL/hr, icv for 7 days by immunohistochemical analysis (reference value: 7.8%); type: functional
[29] = system: Mus musculus; experiment: Induction of cell proliferation in C57BL/6 mouse hippocampal neurons in CA1 region assessed as BrdU-incorporation at 0.5 uL/hr, icv for 7 days by immunohistochemical analysis (reference value: 3.2%); type: functional
[30] = system: Mus musculus; experiment: Induction of cell proliferation in C57BL/6 mouse hippocampal neurons in CA2 region assessed as BrdU-incorporation at 0.5 uL/hr, icv for 7 days by immunohistochemical analysis (reference value: 2.4%); type: functional
[31] = system: Mus musculus; experiment: Induction of cell proliferation in C57BL/6 mouse hippocampal neurons in CA3 region assessed as BrdU-incorporation at 0.5 uL/hr, icv for 7 days by immunohistochemical analysis (reference value: 1.4%); type: functional
[32] = system: Mus musculus; experiment: Induction of cell proliferation in C57BL/6 mouse hippocampal neurons in DG region assessed as BrdU-incorporation at 30 mg/kg, po administered via gavage for 7 days by immunohistochemical analysis (reference value: 2.2%); type: functional
Procedure, shortened: (§10)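 C57BL/6 mice, 12 weeks old, n = 6, individually housed beforehand without wheels. Compound gavaged 30 mg/kg/day for 7 days with daily IP BrdU 50 mg/kg; BrdU+ cells counted by immunohistochemistry per hippocampal volume; two-way ANOVA.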

[33] = system: Mus musculus; experiment: Induction of cell proliferation in C57BL/6 mouse hippocampal neurons in CA1 region assessed as BrdU-incorporation at 30 mg/kg, po administered via gavage for 7 days by immunohistochemical analysis (reference value: 2.3%); type: functional; procedure, shortened: as §10
[34] = system: Mus musculus; experiment: Induction of cell proliferation in C57BL/6 mouse hippocampal neurons in CA2 region assessed as BrdU-incorporation at 30 mg/kg, po administered via gavage for 7 days by immunohistochemical analysis (reference value: 2.4%); type: functional; procedure, shortened: as §10
[35] = system: Mus musculus; experiment: Induction of cell proliferation in C57BL/6 mouse hippocampal neurons in CA3 region assessed as BrdU-incorporation at 30 mg/kg, po administered via gavage for 7 days by immunohistochemical analysis (reference value: 1.5%); type: functional; procedure, shortened: as §10
[36] = Antioxidant activity assessed as AAPH radical scavenging activity by measuring trolox equivalent at 10 to 20 uM preincubated for 10 mins followed by AAPH addition measured every min for 120 mins in presence of clioquinol by ORAC-FL assay; type: functional; procedure, shortened: as §1
[37] = molecular target: Amyloid-beta precursor protein (Homo sapiens) (UniProt P05067); experiment: Inhibition of amyloid beta (1 to 42) (unknown origin) self-induced aggregation at 5 uM after 48 hrs in presence of clioquinol by thioflavin-T fluorescence assay relative to control; procedure, shortened: as §2

Row | Compound | pEC50 [1] | inhibition [4] [%] | Activity [5] [%] | Activity [6] | Activity [7] | Activity [8] | Activity [9] | Activity [10] | Activity [11] | inhibition [20] [%] | Activity [21] [%] | inhibition [22] | Activity [27] | other results
1 | Oc1c(I)cc(Cl)c2cccnc12 [CLIOQUINOL] | < 6.00 |  |  |  |  |  |  |  |  |  |  |  |  | Activity (umolequiv/umol) [2]: 2.9; inhibition [3]: 22.5%
2 | Oc1c(Cl)cc(Cl)c2ccc(-c3cc4cc5c(cc4[nH]3)OCO5)nc12 |  | 48.6 to 71.6 | 48.5 to 72.7 | Active | Active | Active | Active | Active | Active |  |  |  |  | 
3 | Oc1ccc2[nH]c(-c3ccc4c(Cl)cc(Cl)c(O)c4n3)cc2c1 |  | 48.6 to 71.6 | 48.5 to 72.7 | Active | Active | Active | Active | Active | Active | 85.8 | 83.3 | Active | Active | Activity [12]: 338 nm; Activity [13]: 309 nm; Activity [14]: 324 nm; Activity [15]: 309 nm; inhibition [16]: Active; inhibition [17]: Active; Activity [18]: Active; Activity [19]: Active; Activity [23]: inactive; Activity [24]: inactive; Activity [25]: Active; inhibition [26]: Active
4 | COc1ccc2[nH]cc(CCNC(C)=O)c2c1 [MELATONIN] | < 6.00 | 49.1 | 44.3 |  |  |  |  |  |  | 47.8 | 24 | inactive | inactive | Activity [28]: 27.4%; Activity [29]: 2.7%; Activity [30]: 2.1%; Activity [31]: 1.2%; Activity [32]: 9.4%; Activity [33]: 3.2%; Activity [34]: 1.6%; Activity [35]: 1.5%; Activity (umolequiv/umol) [36]: 2.9; inhibition [37]: 22.5%
